# Screening results: PubChem, several laboratories
# Hits are enriched below; roughly 1.1% of the tested compounds scored in any of these assays.
# FXIa inh 1536 – factor XIa (human) inhibition; P03951; purified FXIa, Boc-Glu-Ala-Arg-AMC fluorogenic substrate; inhibition, % at 5 µM; actives 0.14% (n = 220,000); AID 798;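 active = inhibition of at least 40%; inactive = inhibition below 40%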;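 note: fluorescence of freed AMC excited at 355 nm; 0% = enzyme without compound and 100% = no enzyme blank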
# Biofilm kill mix – mixtures killing C. albicans biofilm; AID 1242; actives 0.02% (n = 120,000); inhibition, % at 7.6 µM; C. albicans biofilm persisters + clotrimazole, fluorescence viability; primary screen in compound mixtures of four per well;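 note: compounds exposed to preformed 24 h biofilms for 48 h; 0% = untreated biofilm control and 100% = clotrimazole plus chlorhexidine kill blank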
#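 Test system: C. albicans CAF4-2 wild-type biofilms; buffer or medium: RPMI/MOPS medium, pH 7.0; schedule: 24 h biofilm formation, then 48 h compound exposure, 37 °C; detection: Alamar Blue fluorescence; measure: percent inhibition of biofilm viability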
# KLK5 inh – blocks human kallikrein 5 protease activity; Q9Y337; recombinant hK5, fluorogenic AMC substrate cleavage; inhibition, % at 5 µM; actives 0.59% (n = 210,000); AID 873;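 active = inhibition of 40% or more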;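 note: 0% = enzyme controls without compound and 100% = no-enzyme blanks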
# thrombin 1536 – blocks human thrombin protease activity | actives 0.26% (n = 220,000) | P00734 | alpha-thrombin, Boc-VPR-AMC fluorogenic substrate cleavage | inhibition, % at 5 µM | AID 1046;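 active = inhibition at or above 40%; inactive = inhibition below 40%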;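 note: 0% = enzyme with no compound and 100% = wells without enzyme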
#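 System: Human alpha-thrombin protein | Medium: pH 7.5 Tris (50 mM) with NaCl 150 mM, Tween 20 0.05% | Times: Enzyme reaction carried out at room temperature | Detection: AMC fluorescence, 355/460 nm | Evaluation: Percent inhibition scaled between no-compound controls and no-enzyme blanks | Benchmarks: Enzyme without compound as high, wells lacking enzyme as low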
# Furin inhibitor – blocks human furin protease activity. P09958. purified furin, fluorogenic substrate cleavage. AID 463115. actives 0.061% (n = 220,000). inhibition, % at 20 µM or 30 µM; in the data active = inhibition above about 25%
# FXIIa inh 1536 – factor XIIa (human) inhibition | P00748 | purified FXIIa, Boc-QGR-AMC fluorogenic substrate, 2 h | inhibition, % at 5 µM | actives 0.3% (n = 220,000) | AID 800; in the data active = inhibition above about 40%;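 note: 0% = enzyme with no compound and 100% = blank without enzyme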
# The depositor's hits bear a star; i = inactive; . = not tested or not shown.
SMILES,FXIa inh 1536,Biofilm kill mix,KLK5 inh,thrombin 1536,Furin inhibitor,FXIIa inh 1536
OCCCCCN=c1cc(-c2ccccc2)oc2ccc(Cl)cc12,6,.,69*,60*,-2,13
O=C1CC(Sc2ccc(Cl)cc2)C(=O)N1c1ccc2c(c1)OCCO2 (centres undefined),44*,1,53*,37,-5,17
COc1ccc(C(=O)NCCCc2nc3ccccc3n2Cc2cc(C)ccc2C)cc1OC,7,0,-7,0,-19,12
COc1ccc(NC(=O)Cn2cnc3sc(C)c(S(=O)(=O)N4CCN(C)CC4)c3c2=O)cc1OC,-6,16,-2,-15,-10,6
CCc1cccc(N(C(=O)c2csnn2)C(C(=O)NC(C)(C)C)c2ccccn2)c1 (centres undefined),-5,6,-8,-12,-16,3
O=C(O)COCC(=O)Nc1cc(C(F)(F)F)cc(C(F)(F)F)c1,0,8,4,4,-23,14
O=C(NCCCN=C1NS(=O)(=O)c2ccccc21)c1ccco1,6,13,-7,-1,-15,10
Cc1c(NC(=O)c2ccccc2N)cccc1C(=O)O,5,.,-10,-4,-18,22
O=S(=O)(Nc1ccc(S(=O)(=O)Nc2cccc3ccccc23)cc1)c1ccccc1,-9,.,-20,-9,-20,-17
Cc1oc(-c2ccccc2)nc1Cn1cccc1C1=NC(c2ccccc2)CO1 (centres undefined),0,.,101*,14,-19,3
O=C(O)CN1CCN(Cc2ccccc2F)C1=O,-4,17,0,-16,-15,4
O=C(NCCc1cccc(Cl)c1)c1cc([N+](=O)[O-])ccc1Cl,1,11,-23,-5,-13,9
Cc1ccccc1OCC1CNC(=O)O1 (centres undefined),-2,7,-3,-12,-13,5
Cc1ccccc1C(=O)NC(=S)N(C)CCc1ccccn1,-7,7,-3,-4,-19,6
CCCCCC(=O)Nc1cccc(C2=NOC3(C2)C[C@@H](C(N)=O)N(C(=O)c2cc([N+](=O)[O-])cc([N+](=O)[O-])c2C)C3)c1 (some centres undefined),40*,13,14,14,-1,24
COC(=O)c1ccc(NC2(C#N)C(=O)Nc3ccccc32)cc1 (centres undefined),4,.,-21,-4,31*,9
COC(=O)[C@@H]1CCCN1C(=O)CCc1nnc(C2CCCCC2)o1,0,12,0,-3,-22,13
CCC(C(=O)OCC(=O)Nc1ccc(SC(F)F)cc1)c1ccccc1 (centres undefined),3,9,24,51*,-10,-2
COCCNC(=O)c1cn(C)c2ccccc2c1=O,-4,16,-3,-5,-27,7
O=C(Cc1c[nH]c2ccccc12)N1CCc2ccccc21,6,.,-16,5,35*,10
O=C(O)c1cc(N/N=C/C=C/c2ccccc2)ccc1Cl,0,17,4,4,-1,9
CCCCOc1ccc(NC(=O)CCSc2nccn2C)cc1,-5,3,1,-1,-9,6
O=C(c1ccco1)N1CCN(C(=O)N2c3ccccc3Sc3ccccc32)CC1,10,.,43*,104*,-17,5
O=C(O)CN1C(=O)Nc2ccc(Br)cc2C1c1ccccc1 (centres undefined),3,.,-17,0,-17,14
CCN(C(=O)CSc1nnc(-c2ccncc2)n1Cc1ccccc1)C1CCS(=O)(=O)C1 (centres undefined),1,26,4,-9,-22,7
SMILES,FXIa inh 1536,Biofilm kill mix,KLK5 inh,thrombin 1536,Furin inhibitor,FXIIa inh 1536
CNC(=O)COC(=O)c1ccc(Cl)c(S(=O)(=O)N2CCCC2)c1,4,3,-2,.,-28,4
COC(=O)c1nc(NC(=O)C(C)C)n[nH]1,-9,.,13,35,-13,16
N#CC1=C(N)C(C#N)(C#N)[C@H](c2ccoc2)[C@H]2CN(Cc3ccccc3)CC=C12,7,.,112*,20,-11,29
CCOc1ccc(-n2c(C)nc3c(cnn3-c3ccc(Cl)cc3)c2=O)cc1,-4,.,-7,1,-8,3
CC(=O)NC1CSCC1OC(C)=O (centres undefined),10,.,67*,32,-16,23
O=C(Oc1ccc2c(=O)c(Cl)coc2c1)c1ccncc1,42*,.,-20,8,-1,41*
O=S(=O)(CC(c1ccccc1)N1CCCCC1)c1ccc(Cl)cc1 (centres undefined),5,5,48*,6,-9,16
